Compounds with a hit are over-represented: about 11% of the library has one in this group of screens.
Diaphorase inh – inhibits diaphorase or chemically oxidizes, flagging diaphorase assay artifacts; 190,000 compounds, 0.69% hits; inhibition, % at 20 µM; diaphorase resazurin-to-resorufin fluorescence, NADH, 16 min; bacterial (C. kluyveri) enzyme, not human; AID 1217;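 active = primary screen inhibition at 20 µM above a set limit, cut at about 50% in these data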
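Assay system: diaphorase enzyme from Clostridium kluyveri; Input: enzyme working solution with 0.14 U/mL diaphorase; Timing: 16 min at room temperature; Technique: resorufin fluorescence, excitation 544 nm, emission 590 nm; Benchmarks: positive control minus NADH, DMSO neutral control.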
Lmaj promast – inhibitors of Leishmania major promastigote growth. Leishmania major promastigotes, resazurin fluorescence viability. inhibition, % at 10 µM. 200,000 compounds, 9% hits;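 also: promastigotes grown with compound for 44 hours at 28 °C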
WT yeast gro inh – growth inhibition of WT yeast, mitochondrial fusion screen. mitochondrial fusion phenotypic screen, WT strain. inhibition, % at 10 µM. 190,000 compounds, 2.1% hits; in the data active = inhibition above about 58%; tested in S. cerevisiae
G6PDH counter – L. mesenteroides G6PDH inhibition counter-screen; Purified L. mesenteroides G6PDH, diaphorase/resazurin coupled fluorescence, 45 min; 200,000 compounds, 0.12% hits; inhibition, % at 5 µM
Diaph act CS – counter-screen for diaphorase-based assays: diaphorase activators and chemical reducers. AID 1229. Diaphorase/resazurin coupled assay, resorufin fluorescence, 16 min; stronger effect = higher value; 1 = vehicle wells, 0 = NADH-free wells. activation factor at 20 µM. 190,000 compounds, 0.005% hits;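 active = diaphorase activity raised at least twofold by the compound at 20 µM; inactive = activation factor below 2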
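Measured by – red resorufin fluorescence at 544/590 nm excitation/emission · Test system – Clostridium kluyveri diaphorase, purified enzyme · Incubation – reaction time 16 min, room temperature · Buffer or medium – 50 mM HEPES pH 7.4 with 4.542 mM MgCl2, 0.005% Tween 20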
Numbers stand for hits; – = inactive. Rule as the data show it, unless noted: active = inhibition above about 50%; inactive = the rest.

SMILES | Diaphorase inh | Lmaj promast | WT yeast gro inh | G6PDH counter | Diaph act CS
O=c1cc(N2CCCCC2)c(-c2ccccc2)nn1Cc1ccc(Cl)cc1 | – | – | – | – | –
COC(=O)c1ccc(CSc2nnc(NC(=O)C3CC(=O)N(c4ccc5c(c4)OCCO5)C3)s2)cc1 (configuration not stated) | – | – | – | – | –
OC(COCc1ccccc1)CN1CCCC1 (configuration not stated) | – | – | – | – | –
CCC(Cc1ccccc1)NC(=O)C1CCN(S(=O)(=O)c2c(C)noc2C)CC1 (configuration not stated) | – | 92.3 | – | – | –
OC(CSc1c(Cl)cccc1Cl)CN1CCN(c2ccc(F)cc2)CC1 (configuration not stated) | – | 63 | – | – | –
CN(C)c1ccc(C(CNS(=O)(=O)c2ccc(F)cc2)c2c[nH]c3ccccc23)cc1 (configuration not stated) | – | 79 | – | – | –
CC(C)c1ccccc1NC(=S)NC1CCCCC1 | – | – | 71 | – | –
CC(C)c1ccc(-c2c(C#N)c(N)nc(SCC(=O)N3CCCCCC3)c2C#N)cc1 | – | 51.3 | – | – | –
CC(=O)NCCn1c(SCc2ccc(C)cc2C)nc2ccccc2c1=O | – | – | – | – | –
CN1CCN(C(=O)C2=C[C@@H](c3csc4ccccc34)C[C@@H](OCc3ccc(CO)cc3)O2)CC1 | – | 89.6 | – | – | –
O=C1CSC(c2ccc(F)cc2)N1c1nc2ccccc2s1 (configuration not stated) | – | – | 75.1 | – | –
COc1ccc(-c2nc[nH]c2[N+](=O)[O-])cc1 | – | – | – | – | –
COc1ccc(-c2nc(O)c3cnccn23)cc1 | – | – | – | – | –
CC(C)NCCCOc1ccc(Cl)cc1Br | – | 94 | – | – | –
Cc1cc(Cl)c(S(=O)(=O)Nc2ccc3c(c2)OCO3)cc1OCC(N)=O | – | – | – | – | –
Cc1ccc(S(=O)(=O)N(C)C)cc1NC(=S)NC12CC3CC(CC(C3)C1)C2 | – | 78 | – | – | –
CC12CCC(C(=O)Nc3nccs3)(OC1=O)C2(C)C (configuration not stated) | – | – | – | – | –
O=C(c1cn(-c2ccccc2)nc1-c1ccc(F)cc1)N1CCOCC1 | – | – | – | – | –
CCN1CCN(c2nc(-c3cccs3)nc3ccccc23)CC1 | – | – | – | – | –
COc1ccc(CN2CC(=O)N(c3ccc(C)c(C)c3)C2=S)cc1OC | – | 52 | – | – | –
CN(C)c1ccc(/C=C/c2ccc3c4ccccc4ccc3[n+]2-c2ccccc2)cc1 | 68.1 | 100.5 | – | – | –
COc1ccc(CCNC(=O)CSc2nc3[nH]ncc3c(=O)[nH]2)cc1OC | – | – | – | – | –
CC(/C=N/n1c(-c2cccnc2)n[nH]c1=S)=C\c1ccccc1 | – | – | – | – | –
Fc1ccc2c(c1)C(c1ccc(N3CCOCC3)cc1)=NNC(c1cccs1)=N2 | – | – | – | – | –
Cc1cc(C)c2c(n1)sc1c(-c3ccccc3)c(C#N)c(N)nc12 | – | – | – | – | –
SMILES | Diaphorase inh | Lmaj promast | WT yeast gro inh | G6PDH counter | Diaph act CS
COc1ccccc1Nc1nnc(SCC(=O)NC(=O)Nc2ccc3c(c2)OCCO3)s1 | – | 56 | – | – | –
COC(=O)c1[nH]c2ccc(F)cc2c1NS(=O)(=O)c1ccc(OC)cc1OC | – | 97 | – | – | –
CCOc1cc(NC(=S)Nc2ccccc2)c(OCC)cc1NC(=O)c1ccccc1 | – | 88 | – | – | –
Cc1ccc(SCCNC(=S)Nc2ccccc2)cc1 | – | – | 74 | – | –
CCc1cccc(CC)c1NC(=S)Nc1ccccc1 | – | – | – | – | –
O=C(COC(=O)CN1C(=O)C2CCCCC2C1=O)Nc1ccc(S(=O)(=O)N2CCOCC2)cc1 (configuration not stated) | – | 56.6 | – | – | –
CCN(CC)CCCNC(=O)c1cc(-c2ccc(Cl)c(Cl)c2)on1 | – | 99 | – | – | –
COc1ccc(-n2nc(C(=O)Nc3nc4ccc(OC)cc4s3)c3ccccc3c2=O)c(OC)c1 | – | – | – | – | –
COc1cc(S(=O)(=O)NC2CCCCC2)c(C)cc1C | – | – | – | – | –
Cc1cccc(OCc2n(CC(=O)OC3CC(C)CCC3C(C)C)c3ccccc3[n+]2C)c1 (configuration not stated) | – | 100 | – | – | –
COc1ccc(-c2nc(CN3CCN(c4cc(C)nc(C)c4)CC3)c(C)o2)c2ccccc12 | – | 100 | – | – | –
Cc1cccc(NC(=S)NNC(=O)COc2ccc(Cl)cc2Cl)c1 | – | – | 63 | – | –
CCCn1c(N)c(C(=S)NC(=O)C2CC2)c(=O)n(C)c1=O | 52 | – | – | – | –
COc1ccc2nc(NC(=O)c3cnccn3)sc2c1 | – | – | – | – | –
CCOc1ccc(NC(=O)CNC(=O)c2cn(-c3ccccc3OC)c(=O)c3ccccc23)cc1 | – | – | – | – | –
CC1(C)CC(=O)C2=C(C1)OC(N)=C([N+](=O)[O-])C2c1cccs1 (configuration not stated) | – | – | – | – | –
COc1cc(CN2CCN(Cc3ccc(SC)cc3)CC2)cc(OC)c1O | – | 88 | – | 58 | –
Cc1cnc(C)c(N2CCN(Cc3nc(-c4ccc(C)o4)oc3C)CC2)n1 | – | – | – | – | –
CCOC(=O)C1(CCOC)CCN(Cc2cnc(-c3cccc(C)c3)nc2)CC1 | – | – | – | – | –
CCOc1cc(C2NC(=O)NC(C)=C2C(=O)NCc2ccccc2)c(Cl)cc1O (configuration not stated) | – | – | – | – | –
CCOC(=O)c1cnc(SC)nc1Sc1cc(Cl)ccc1Cl | – | – | 71 | – | –
O=C(NCCCN1CCOCC1)c1cc2c(=O)[nH]c3ccccc3c2s1 | – | – | – | – | –
Clc1ccc(OCCN2CCCCC2)c(Cl)c1 | – | 99.5 | – | – | –
Cc1ccccc1NC(=O)Cn1c([N+](=O)[O-])cnc1C | – | – | – | – | –
Cc1ccc(S(=O)(=O)N2CN(Cc3ccco3)c3nc4ccccc4nc32)cc1 | – | 58 | – | – | –
CC(=O)Nc1ccc(S(=O)(=O)Oc2ccc(C=O)cc2)cc1 | – | 78 | – | – | –
Cc1cc(C)c(S(=O)(=O)/N=C2/C=C(Sc3ncn[nH]3)C(=O)c3ccccc32)cc1C | – | 99.7 | – | 51.2 | –
CC(C)N1C(=O)/C(=C\c2nc3ccccc3c(=O)n2-c2ccccc2)c2ccccc21 | – | 99.4 | 83.6 | – | –
